From ChEMBL document CHEMBL5674881, “The therapeutic properties of resminostat for hepatocellular carcinoma” (2018)
Active and inactive are the calls of the source. The calls are words filed in the database; no cut-off is given here.

Key:
Hep 3B2 [1] = test: Effect on human Hep3B cells assessed as reduction in HDAC2 mRNA level at 80 nM incubated for 24 hrs in presence of SGBS CM by qRT-PCR analysis; format: functional, cell-based
How it was run: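 Hep3B cells exposed to 30% conditioned medium from differentiated SGBS adipocytes, with or without 80 nM drug. HDAC1, 2 and 3 RNA given as fold change versus untreated cells or between treatments.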

Hep 3B2 [2] = test: Effect on human Hep3B cells assessed as reduction of HDAC global activity at 80 nM incubated for 24 hrs in presence of SGBS CM by FluoroFire HDAC Activity Assay Kit relative to control; format: functional; set-up: scale not given: the % may be the effect or the level left
How it was run: (§1)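 Hep3B cells treated 24 h with 80 nM drug, alone or with 30% SGBS conditioned medium. Lysates made with lysis reagent (15 min, room temperature, shaking), spun, and supernatant used. Preincubated 20 min at 37°C, then Emerald substrate added for 1 h at 37°C. Fluorescence read at Ex 490/Em 525 nm. HeLa nuclear extract as positive control, HeLa extract with trichostatin A as negative control (n = 3).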

Hep 3B2 [3] = test: Downregulation of HDAC1 expression in human Hep3B cells at 80 nM incubated for 24 hrs in presence of 17-AAG by qRT-PCR analysis; format: functional, cell-based
Hep 3B2 [4] = test: Downregulation of BCL2 expression in human Hep3B cells at 80 nM incubated for 24 hrs by qRT-PCR analysis; format: functional, cell-based
Hep 3B2 [5] = test: Anti-proliferative activity against human Hep3B cells assessed as increase in BIM mRNA level at 80 nM incubated for 24 hrs by qRT-PCR analysis; format: functional, cell-based
Hep 3B2 [6] = test: Anti-proliferative activity against human Hep3B cells assessed as increase in p27 mRNA expression at 80 nM incubated for 24 hrs in presence of SGBS CM by qRT-PCR analysis; format: functional, cell-based
Hep 3B2 [7] = test: Effect on human Hep3B cells assessed as reduction of HDAC global activity at 80 nM incubated for 24 hrs by FluoroFire HDAC Activity Assay Kit relative to control; format: functional; set-up: scale not given: the % may be the effect or the level left; how it was run: as §1
Hep 3B2 [8] = test: Anti-proliferative activity against human Hep3B cells assessed as decrease in STAT3 mRNA level at 80 nM incubated for 24 hrs in presence of SGBS CM by qRT-PCR analysis; format: functional, cell-based
Hep 3B2 [9] = test: Anti-proliferative activity against human Hep3B cells assessed as reduction in cell viability at 80 nM incubated for 24 hrs in presence of cisplatin by Fluoro Fire-Blue ProViaTox assay relative to control; format: functional, cell-based
HepG2 [10] = test: Effect on human HepG2 cells assessed as reduction in HDAC1 mRNA level at 80 nM incubated for 24 hrs by qRT-PCR analysis; format: functional, cell-based
How it was run: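 HepG2 (EMEM) and Huh7 (DMEM) cells, both with 10% FBS, treated with 30% differentiated-SGBS conditioned medium with or without 80 nM drug. HDAC1 RNA given as fold change versus untreated cells or between treatments (n = 3).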

Hep 3B2 [11] = test: Anti-proliferative activity against human Hep3B cells assessed as increase in cleaved Caspase 9 level at 80 nM incubated for 24 hrs in presence of SGBS CM by Tetraplex-Assay Kit analysis; format: functional, cell-based
How it was run: (§2)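 Hep3B seeded at 20000 cells/well overnight, then treated with 30% differentiated SGBS conditioned medium with or without resminostat 80 nM for 24 h. Tetraplex caspase substrate buffer added during treatment for real-time cleavage read-out: Caspase 3/7 at Ex 535/Em 620 nm, Caspase 8 at Ex 490/Em 525 nm, Caspase 9 at Ex 370/Em 450 nm. Compared with controls or between treatments; n = 3.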

Hep 3B2 [12] = test: Anti-proliferative activity against human Hep3B cells assessed as increase in Caspase 8 expression at 80 nM incubated for 24 hrs by qRT-PCR analysis; format: functional, cell-based
Huh-7 = test: Anti-proliferative activity against human Huh-7 cells assessed as reduced cell proliferation at 80 nM incubated for 24 hrs by Fluoro Fire-Blue ProViaTox assay; format: functional, cell-based
Hep 3B2 [13] = test: Upregulation of BIM expression in human Hep3B cells at 80 nM incubated for 24 hrs by qRT-PCR analysis; format: functional, cell-based
How it was run: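 RNA levels of BCL-2, BIM, BAX and BAD measured in Hep3B cells after 24 h with 80 nM drug. Triplicates, three independent experiments, t-test.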

Hep 3B2 [14] = test: Anti-proliferative activity against human Hep3B cells assessed as reduction in Vimentin protein expression level by measuring green fluorescence at 80 nM incubated for 24 hrs in presence of SGBS CM by immunofluorescence analysis
Hep 3B2 [15] = test: Anti-proliferative activity against human Hep3B cells assessed as decrease in TNF-alpha mRNA level at 80 nM incubated for 24 hrs in presence of SGBS CM by qRT-PCR analysis; format: functional, cell-based
Hep 3B2 [16] = test: Downregulation of STAT3 mRNA expression in human Hep3B cells at 80 nM incubated for 24 hrs in presence of 17-AAG by qRT-PCR analysis; format: functional, cell-based
How it was run: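 Hep3B cells given 80 nM drug, 17-AAG (50 nM) or both for 24 h. STAT3 and a gene panel (BCL-2, HSP90, ZFP64) measured at RNA level. Triplicates, three independent experiments, mean ± SD.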

HepG2 [17] = test: Anti-proliferative activity against human HepG2 cells assessed as reduced cell proliferation at 80 nM incubated for 24 hrs in presence of SGBS CM by Fluoro Fire-Blue ProViaTox assay; format: functional, cell-based
Hep 3B2 [18] = test: Anti-proliferative activity against human Hep3B cells assessed as increase in cleaved Caspase 3/7 level at 80 nM incubated for 24 hrs in presence of SGBS CM by Tetraplex-Assay Kit analysis; format: functional, cell-based; how it was run: as §2
Hep 3B2 [19] = test: Downregulation of HDAC expression in human Hep3B cells at 80 nM incubated for 24 hrs in presence of 17-AAG by qRT-PCR analysis; format: functional, cell-based
Hep 3B2 [20] = test: Anti-proliferative activity against human Hep3B cells assessed as reduced cell proliferation at 80 nM for 24 hrs in presence of DZNep by Fluoro Fire-Blue ProViaTox assay relative to control; format: functional; set-up: scale not given: the % may be the effect or the level left
Hep 3B2 [21] = test: Downregulation of EZH2 expression in human Hep3B cells at 80 nM incubated for 24 hrs in presence of GSK343 by qRT-PCR analysis; format: functional, cell-based
Hep 3B2 [22] = test: Anti-proliferative activity against human Hep3B cells assessed as increase in Caspase 7 expression at 80 nM incubated for 24 hrs by qRT-PCR analysis; format: functional, cell-based
Hep 3B2 [23] = test: Anti-proliferative activity against human Hep3B cells assessed as decrease in Cyclin D1 expression at 80 nM incubated for 24 hrs in presence of SGBS CM by qRT-PCR analysis; format: functional, cell-based
Hep 3B2 [24] = test: Anti-proliferative activity against human Hep3B cells assessed as increase in cleaved Caspase 8 level at 80 nM incubated for 24 hrs in presence of SGBS CM by Tetraplex-Assay Kit analysis; format: functional, cell-based; how it was run: as §2
Hep 3B2 [25] = test: Anti-proliferative activity against human Hep3B cells assessed as decrease in VEGF mRNA level at 80 nM incubated for 24 hrs in presence of SGBS CM by qRT-PCR analysis; format: functional, cell-based

`CN(C)Cc1ccc(S(=O)(=O)n2ccc(/C=C/C(=O)NO)c2)cc1` [RESMINOSTAT] was tested, and the Activity (Hep 3B2 [1]) was “Active”, the Activity (Hep 3B2 [2]) was 52.67% and the Activity (Hep 3B2 [3]) was “Active”. For the same compound, the Activity (Hep 3B2 [4]) was “Active”, the Activity (Hep 3B2 [5]) was “Active” and the Activity (Hep 3B2 [6]) was “Active”. The Activity (Hep 3B2 [7]) was 62.33%, the Activity (Hep 3B2 [8]) was “Active” and the Activity (Hep 3B2 [9]) was “Active”. The Activity (HepG2 [10]) was “Active”, the Activity (Hep 3B2 [11]) was “Active” and the Activity (Hep 3B2 [12]) was “Active”. The Activity (Huh-7) was “Active”, the Activity (Hep 3B2 [13]) was “Active” and the Activity (Hep 3B2 [14]) was “Active”. For the same compound, the Activity (Hep 3B2 [15]) was “Active”, the Activity (Hep 3B2 [16]) was “Active” and the Activity (HepG2 [17]) was “Active”. For the same compound, the Activity (Hep 3B2 [18]) was “Active”, the Activity (Hep 3B2 [19]) was “Active” and the Activity (Hep 3B2 [20]) was 11.76%. The Activity (Hep 3B2 [21]) was “Active”, the Activity (Hep 3B2 [22]) was “Active” and the Activity (Hep 3B2 [23]) was “Active”. The Activity (Hep 3B2 [24]) was “Active” and the Activity (Hep 3B2 [25]) was “Active”.
